Assay results from ChEMBL document CHEMBL4513216, “Probing the Open Global Health Chemical Diversity Library for Multistage-Active Starting Points for Next-Generation Antimalarials” (ACS Infect Dis, 2020).

Assay: Toxicity liver stage against HepG2, at 10uM
Assay type: cell-based
Parameters: test concentration 10 uM, cell line HepG2-A16-CD81EGFP
Conditions: human, HepG2-A16-CD81EGFP cells; read-out: INHIBITION
Outline: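 Uninfected HepG2-A16-CD81EGFP cells, 3 × 10^3 per well, 1536-well, plated on prespotted compound at 10 μM final, parasite-free screening media added to match infected plates; puromycin 10 μM positive, DMSO 0.5% negative; run in parallel with 48 h PbLuc assay at 37 °C, 5% CO2; viability by CellTiter-Glo luminescence, normalized to controls.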

SMILES | cytotoxicity at 10 µM [%]
CCCc1ccc2oc(C(=O)N3CCC(O)CC3)c(C)c2c1 | 0.361
CN(C)C(=O)c1cc2ncc(C(=O)NC3CC3)cc2n1C | -0.931
N#CCCN(CC1CCCO1)C(=O)c1ccc2nonc2c1 (stereo unspecified) | 1.35
CC[S+](CC)[c-]1c(=O)[nH]c(=O)n(Cc2ccc(F)cc2)c1=O | 4.12
CC(C)NC(=O)c1cccc(Oc2ccc3nncn3n2)c1 | -13.3
Cn1cnc2ccc(NC(=O)CCCn3cccn3)cc2c1=O | 4.31
COCCc1nnc(NC(=O)CSCc2ccccc2)o1 | -3.75
O=C1CCC2(CCCN(C(=O)Cc3ccccc3)C2)N1 (stereo unspecified) | 8.18
O=C(NC1CC1)N1C[C@H]2CN(c3ccccc3)C(=O)[C@H]2C1 | -1.13
Cc1nc(-c2cc(C(=O)NCC(C)(C)CO)c3ccccn23)cs1 | 6.1
COc1cc(N2C[C@@H]3COC[C@]3(C(=O)NCc3ccccn3)C2)ncn1 | 7.55
CC(C)N(C)Cc1noc2c1CN(C(=O)c1cnccn1)CC2 | 4.44
CCO[C@@H]1CC[C@H]2[C@H]1OCCN2S(=O)(=O)C1CC1 | 5.64
Cc1ccc(Cn2c(=O)[nH]c3csnc3c2=O)cc1 | 2.93
Cc1ccc(C(=O)Nc2nn[nH]n2)s1 | -0.246
CC(C)NC(=O)C1(Cc2ccccc2-c2ccccc2)CCCNC1 (stereo unspecified) | 3.05
CN([C@@H]1CC[C@@H](N2CCOCC2)[C@@H]1O)S(=O)(=O)c1ccccc1 | 2.77
COc1ccc2c(c1)CC(C1CCOCC1)N(C(=O)c1ccn(C)n1)C2 (stereo unspecified) | 1.78
CC(C)c1cc(C(=O)N2CCC3(CCc4ccccc4C(=O)N3)C2)no1 (stereo unspecified) | 6.83
O=c1[nH]cc(N2CCCCC2)c(=O)[nH]1 | 5.55
Cc1cc(C)nc(N2CCOC(c3cc(CCO)[nH]n3)C2)n1 (stereo unspecified) | 1.89
Cc1c[nH]nc1C1CCCN(C(=O)Cn2cccn2)C1 (stereo unspecified) | -14.5
CN(C)c1cc(C2CCCN(C(=O)Cn3cc(Cl)cn3)C2)ccn1 (stereo unspecified) | -23.2

SMILES | cytotoxicity at 10 µM [%]
CCn1ncc(CN2C[C@@H]3CCCN3C[C@H]2CCSC)c1C | -19.1
COc1cccc(CC(=O)N2CCCC(c3n[nH]c4nccnc34)C2)c1 (stereo unspecified) | 4.62
Cc1ccsc1CN(CCCN(C)C)Cc1ccccn1 | -4.11
CCc1ccccc1C(=O)NS(=O)(=O)CCCC#N | -5.83
O=C(Nc1cn[nH]c1)N1CCCCCC1c1ccncc1 (stereo unspecified) | -3.4
CCc1nnc2n1CCN(C(C(=O)NC1CC1)c1ccc(F)cc1)C2 (stereo unspecified) | 2.16
CCC(O)CN(Cc1cccc(C(=O)N(C)C)c1)c1ccccc1 (stereo unspecified) | 0.503
Cc1nn(C)c(C)c1OCC(=O)N1CCCc2c(F)ccc(F)c21 | 2.27
O=S(=O)(NCc1ccnc(-n2ccnc2)c1)c1cncc(F)c1 | 1.28
CCc1c(C(=O)N2CC(C)OC(C)(C)C2)cnn1-c1ccccn1 (stereo unspecified) | -2.51
Cc1nnc2n1CCN(c1nc3ccccc3o1)C2 | 3.51
CN(Cc1ccc(Cl)s1)C(=O)NCCC(=O)N1CCCCCC1 | -0.691
Cc1ccc(S(=O)(=O)Nc2cccnc2O)cc1C | 3.33
COc1cccc(CNC(=O)CCOc2ccccc2C)c1 | -1.2
Cc1nnc(CSc2ccc(C(F)(F)F)cn2)o1 | -6.51
CCNc1cc2c(nn1)CCN(C(=O)Cc1ccc3c(c1)CCO3)C2 | 1.42
Cn1cc(C(=O)N2CCCC2CCc2ccccc2)cn1 (stereo unspecified) | 9.84
CCc1noc(C)c1C(=O)NCc1cc[nH]n1 | 3.44
CC(=O)NCCCSC1CCN(c2ccccc2F)C1=O (stereo unspecified) | -2.45
Cc1ccnc(C(NC(=O)c2ccc(O)nc2C)C2CC2)n1 (stereo unspecified) | -5.3
COC(=O)CNC(=O)c1scnc1C | 7.71
CCNS(=O)(=O)C1CCN(C(=O)c2ccc(CC)o2)C1 (stereo unspecified) | 5.45
Cc1nc(C)n(CC2CCCCN2CCCS(C)(=O)=O)n1 (stereo unspecified) | 5.02

SMILES | cytotoxicity at 10 µM [%]
CCC(O)CN1CCN(C(=O)CN(C)c2ccc(Cl)cn2)CC1 (stereo unspecified) | 0.684
Cc1ccc(CS(=O)(=O)CC(=O)NCc2ccccc2F)cc1 | 0.515
CCN1CCC(NC(=O)c2ccc(F)cc2I)CC1 | -10
CC(C)C(C)(C#N)NC(=O)Cn1cc(C(N)=O)c(-c2ccccc2)n1 (stereo unspecified) | -8.82
COc1ccccc1CNC1(CCO)CCOCC1 | 20.5
CC(NCC1CCN(CCO)CC1)c1ccc(OC(F)(F)F)cc1 (stereo unspecified) | -15.1
Cc1ccc(CC(=O)Nc2ccc(CS(C)(=O)=O)c(F)c2)cc1 | -2.77
Cc1nnc2n1CCN(C(=O)CN1C(=O)CCCc3ccccc31)C2 | -11.4
CC(=O)c1csc(-c2csc(Cn3ccc(=O)[nH]c3=O)n2)c1 | 5.39
Cc1nnc(CN(Cc2ccccc2C(F)(F)F)C2CC2)o1 | 8.32
CCc1nnc(C(C)N2CCc3cncnc3C2)o1 (stereo unspecified) | 7.49
CN(C)C(=O)Cc1ccccc1NCc1cccc2cccnc12 | -1.81
CN(C)CCN(Cc1cccc(F)c1)C(=O)c1ccc2nccn2c1 | -0.0817
O=C(CN1CCCNC1=O)Nc1ccccc1SC(F)(F)F | 12.7
CCC(=O)N1CCC(NC(=O)c2cccc(-n3ccnc3)c2)C1 (stereo unspecified) | 8.96
Cc1cc(CNC(=O)N2CCc3ccccc3C2CO)c(C)o1 (stereo unspecified) | 7.44
O=C(CSc1ccc2c(c1)OCCO2)NS(=O)(=O)C1CCCCC1 | -3.69
CS(=O)(=O)N1CCO[C@@H]2CN(C(=O)c3cccnc3)C[C@@H]2C1 | 7.64
c1cnc(NCc2noc3c2CN(c2cnccn2)CC3)nc1 | 0.774
Cc1cc(C(=O)NC2CCc3c(ccc(=O)n3CC(C)C)C2)no1 (stereo unspecified) | 7.15
CC1=N[C@@]2(CC[C@@H]3CN(S(=O)(=O)CC(C)C)C[C@@H]32)C(=O)N1CC1CC1 | -66.6
Cc1cc(N2CCN(C(=O)c3cnn(C(C)C)c3)CC2)cc(C)n1 | -15.2
CCOc1ccccc1CC(=O)N1C[C@H](C2CC2)[C@@H](N)C1 | -2.45

SMILES | cytotoxicity at 10 µM [%]
CCn1nc(CC(C)C)cc1C(=O)N1CCC2(CC1)[C@H](O)C[C@@H]2O | -7.2
O=C(c1cnc(Nc2ccccc2)nc1)N1CCC(O)(CO)CC1 | -0.756
O=C(COCc1ccccc1)N1CCN(Cc2ccccc2F)C(=O)C1 | -3.19
N[C@H]1CN(C(=O)c2ccccc2OCc2ccccc2)C[C@@H]1C1CC1 | -3.57
COCC1(C(=O)N[C@H]2CN(c3noc(C)n3)C[C@@H]2C2CC2)CCC1 | -135
COc1ccccc1OC1(C(=O)O)CCN(c2nccnc2OC)CC1 | -6.25
c1cc(-c2ccc(CN3CCC4(CCNCC4)CC3)s2)[nH]n1 | -166
O=C(NCCn1cc(Cl)cn1)C1CCN(C(=O)C2CC2)CC1 | -50.5
NC1CCN(S(=O)(=O)c2ccc(C(=O)N3CCSCC3)cc2)C1 (stereo unspecified) | 7.1
C=C(C)COc1ccccc1C(=O)NCCc1nncn1C | -3.06
O=C(c1coc(COc2ccccc2F)n1)N1CCC[C@H]1CO | 0.835
CCN1CC2(CCC1=O)CCN(CCc1nccn1C)CC2 | 4.65
CCn1ccnc1CN(C)C(=O)Cn1ccc2ccccc2c1=O | 2.37
COc1ccccc1CN1C(=O)O[C@@H]2CN(c3nccs3)C[C@@H]21 | 6.27
Cc1ccc(C(=O)N2Cc3ccccc3C2)cc1N1CCNC1=O | -13.9
CC(C)n1ccnc1C1CCN(C(=O)c2cc[nH]n2)CC1 | -3.28
CCCN1CCCn2nc(CNS(=O)(=O)c3cccc(C#N)c3)cc2C1 | -2.96
Cc1ccsc1[C@@H]1CCN(C(=O)CCC(=O)N2CCCCCC2)C[C@H]1O | -1.72
Fc1ccccc1C1NCCc2cc3c(cc21)OCCO3 (stereo unspecified) | -10.2
O=C(Nc1ccc(OC2CCCC2)cc1)C1CCCN1c1nccs1 (stereo unspecified) | -10.2
CN(C)c1cc(C(=O)N2CCCCC2)ccn1 | -4.63
Cc1nc(C2CCCN2CC(=O)NCCOc2cccc(F)c2)no1 (stereo unspecified) | -16.3
O=C(Nc1ncn(CC(=O)N2CCCCCC2)n1)C1CCCC1 | -11.2

SMILES | cytotoxicity at 10 µM [%]
COc1c(CNC(c2ccccc2F)c2nccn2C)c(C)nn1C (stereo unspecified) | -13.9
CCOc1ccccc1OC1CCN(C(=O)c2[nH]nc(C)c2Br)CC1 | -8.75
CC(=O)c1cccc(OCC(=O)NS(=O)(=O)c2cccs2)c1 | -10.5
Cc1cnn(CC2CCCCN2C(=O)Cc2ccc(C#N)cc2)c1 (stereo unspecified) | -7.09
CN(C)c1ccc(C(=O)N2CCC(c3n[nH]c(C4CC4)n3)CC2)cc1 | -2.42
COc1cn(-c2ccccc2)nc1C(=O)NCCCN1CCCC(C)C1 (stereo unspecified) | -11.1
COc1ccccc1C(O)CNC(=O)Nc1ncccc1C (stereo unspecified) | -8.65
CCc1nc(C2CCCN2C(=O)c2ccc3c(c2)nnn3CC)no1 (stereo unspecified) | 4.5
O=C(NCc1nnc2n1CCCC2)N1CCc2ccccc2C1 | 4.79
CCN1CCN(C2CCN(Cc3nnc(C(C)(C)C)o3)CC2)C1=O | 3.8
CC(OCC(F)(F)F)C(=O)NCc1ccc(-n2cncn2)nc1 (stereo unspecified) | -2.55
CC(=O)N1CCC2(CC1)CN(C)C(=O)C[C@H]2C(F)(F)F | -161
O=C1CCC2(CCC(NCc3ccoc3)CC2)N1 (stereo unspecified) | 1.14
c1cc(CN2CC[C@H]3CO[C@H](CN4CCOCC4)[C@H]3C2)cs1 | 4.91
COCC(=O)N1CCc2ccc(=O)n(Cc3csc(C)n3)c2CC1 | 8.19
O=C(c1ccc(F)cc1)N1CCC2(CCN(Cc3ccccn3)C2=O)C1 (stereo unspecified) | -136
CC(=O)N1CCCC1c1nnn2cc(Nc3ccccc3)ccc12 (stereo unspecified) | 12.2
CC(C)CCN1CCc2[nH]nc(C(=O)N3CCCC3C)c2C1 (stereo unspecified) | 4.32
O=C(CCc1ccccc1)NC1CCC2(CCC(=O)N2)CC1 (stereo unspecified) | 1.35
